Measured values published in ChEMBL document CHEMBL1140071, “A new synthetic access to furo[3,2-f]chromene analogues of an antimycobacterial” (2008).
≈ marks a conversion by molar mass, not a printed value.

How the values were obtained:
[1] = test system: Mycolicibacterium smegmatis; experiment: Antimycobacterial activity against Mycobacterium smegmatis mc2 155 after 48 hrs by microdilution resazurin assay; format: functional; details: str. MC2 155, 48 h
How it was run: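 M. smegmatis mc²155 inoculum grown in Dubos medium with 10% ADC. Twofold serial drug dilutions (from 500 to 0.9) in Dubos medium, from 50 mg/mL DMSO stocks. DMSO and isoniazid controls. Sealed plates at 37 °C for 48 h, then 0.01% resazurin added for another 24 h at 37 °C. MIC is the lowest concentration preventing the blue-to-pink change.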

[2] = test system: Mycobacterium tuberculosis; experiment: Antimycobacterial activity against Mycobacterium tuberculosis H37Rv after 6 days by microdilution resazurin assay; format: functional; details: 144 h
How it was run: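 Inoculum of virulent M. tuberculosis H37Rv grown in Dubos broth plus 10% ADC. Compounds from 50 mg/mL DMSO stocks, serially diluted twofold in Dubos medium (500 down to 0.9), with DMSO and isoniazid controls. Incubated 6 days at 37 °C, then 0.01% resazurin for 24 h more. MIC read as the lowest concentration without the blue-to-pink shift.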

| SMILES | MIC95 [1] | MIC95 [2] |
| --- | --- | --- |
| C#CC(C)(C)Oc1ccc2oc(-c3ccncc3)cc2c1 | 25 µg/mL (≈ 90.1 µM) | 16 µg/mL (≈ 57.7 µM) |
| Oc1ccc2oc(-c3ccncc3)cc2c1 | > 50 µg/mL | > 10 µg/mL |
| CC1(C)C=Cc2c(ccc3occ(CCCO)c23)O1 | 62 µg/mL (≈ 240 µM) | 125 µg/mL (≈ 484 µM) |
| Cc1cc2c3c(ccc2o1)OC(C)(C)C=C3 | > 500 µg/mL | > 500 µg/mL |
| CC1(C)CCc2c(ccc3oc(-c4ccccn4)cc23)O1 | 25 µg/mL (≈ 89.5 µM) | 10 µg/mL (≈ 35.8 µM) |
| Oc1ccc2oc(-c3ccccc3)cc2c1 | 8 µg/mL (≈ 38.1 µM) | 125 µg/mL (≈ 595 µM) |
| CC1(C)C=Cc2c(ccc3oc(-c4ccc(Br)nc4)cc23)O1 | > 50 µg/mL | > 10 µg/mL |
| CC1(C)CCc2c(ccc3oc(-c4cccnc4)cc23)O1 | 6.2 µg/mL (≈ 22.2 µM) | 10 µg/mL (≈ 35.8 µM) |
| Cc1c(-c2ccncc2)oc2ccc3c(c12)C=CC(C)(C)O3 | 6.2 µg/mL (≈ 21.3 µM) | 3 µg/mL (≈ 10.3 µM) |
| Cc1c(-c2ccncc2)oc2ccc(O)cc12 | > 50 µg/mL | > 10 µg/mL |
| CC1(C)C=Cc2c(ccc3c2C2CCCOC2O3)O1 (centres undefined) | 125 µg/mL (≈ 484 µM) | 250 µg/mL (≈ 968 µM) |
| CC1(C)CCc2c(ccc3oc4ccccc4c23)O1 | 10 µg/mL (≈ 39.6 µM) | 10 µg/mL (≈ 39.6 µM) |
| CC1(C)C=Cc2c(ccc3oc(-c4cccc(Br)n4)cc23)O1 | > 50 µg/mL | > 10 µg/mL |
| CC1(C)C=Cc2c(ccc3oc4ccccc4c23)O1 | 10 µg/mL (≈ 40 µM) | 10 µg/mL (≈ 40 µM) |
| CC1(C)C=Cc2c(ccc3oc(-c4ccccc4)cc23)O1 | > 500 µg/mL | 32 µg/mL (≈ 116 µM) |
| CN(C)CCCNc1cccc(-c2cc3c4c(ccc3o2)OC(C)(C)C=C4)n1 | 12.5 µg/mL (≈ 33.1 µM) | 10 µg/mL (≈ 26.5 µM) |
| NNC(=O)c1ccncc1 [ISONIAZID] | 12 µg/mL (≈ 87.5 µM) | 0.1 µg/mL (≈ 0.729 µM) |
| CC1(C)C=Cc2c(ccc3oc4c(c23)CCCC4)O1 | > 500 µg/mL | 120 µg/mL (≈ 472 µM) |
| CC(=O)OCCCc1coc2ccc3c(c12)C=CC(C)(C)O3 | > 500 µg/mL | > 500 µg/mL |
| CC1(C)C=Cc2c(ccc3oc(-c4ccncc4)cc23)O1 | 3 µg/mL (≈ 10.8 µM) | 2.5 µg/mL (≈ 9.01 µM) |
| CN(C)CCCNc1ccc(-c2cc3c4c(ccc3o2)OC(C)(C)C=C4)cn1 | 12.5 µg/mL (≈ 33.1 µM) | 10 µg/mL (≈ 26.5 µM) |
| O=Cc1c(O)ccc2c1C1CCCOC1O2 (centres undefined) | > 125 µg/mL | 125 µg/mL (≈ 568 µM) |
